Compound activity from PubChem BioAssay.
Sampled rows, rich in hits. Any-hit rate of the full collection: about 2%.
IMP-1 inh-1 = inhibitors of Pseudomonas aeruginosa IMP-1 metallo-beta-lactamase | AID 1556 | inhibition, % at 5.6 µM | purified IMP-1, nitrocefin hydrolysis, epi-absorbance fluorescence | 0.45% of 290,000 active;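 active = inhibition above the mean plus 3 SD of all compounds in the same screening run, cut at about 4.5% in these data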;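 also: 0% = IMP-1 with DMSO and 100% = DMSO wells lacking enzyme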
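System: purified IMP-1 / Input: IMP-1 dispensed at 0.2 nM / Medium: 50 mM HEPES pH 7.1, 50 µM ZnSO4, 0.05% Brij 35 / Timing: 15 min enzyme–compound preincubation, then 25 min nitrocefin reaction, 25 °C / Technique: plate fluorescence quenching by hydrolysis product, ex 480/em 530 nm / Repeats: singlicate testing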
VIM-2 inh = inhibitors of Pseudomonas aeruginosa VIM-2 metallo-beta-lactamase; purified VIM-2, nitrocefin hydrolysis, epi-absorbance fluorescence; inhibition, % at 5.6 µM; 0.89% of 290,000 active;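 active = inhibition above the mean of all tested compounds plus 3 SD, cutoff set per screening run, cut at about 7.5% in these data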;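 also: red hydrolysis product quenches plate fluorescence so inhibitors raise well fluorescence; 0% = enzyme with DMSO and 100% = DMSO without enzyme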
MIN6 prolif = MIN6 beta-cell proliferation induction | MIN6 cells proliferation, ATPlite luminescence, 48 h; cells starved in 0.2% serum; 100% = growth in 10% serum | proliferation, % at 10 µM | 0.29% of 330,000 active | AID 2380;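 active = compounds whose signal lies at least 3.5 SD above the mean of all wells on their plate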;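 also: 0% = DMSO-treated cells in low-serum medium and 100% = 10% serum control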
HKDC1 inh = blocks human hexokinase HKDC1 activity; 0.16% of 340,000 active; inhibition, % at 20 µM; recombinant HKDC1, G6PDH/diaphorase resazurin coupled fluorescence;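 active = inhibition above about 35% when tested at 20 µM, limit read from the data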;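 also: plate controls were DMSO wells with enzyme for no effect and DMSO wells lacking enzyme for full effect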
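Test system: Recombinant HKDC1 (HK5) hexokinase enzyme, produced in-house | Input: HKDC1 at 5 µg/mL | Buffer or medium: Tris pH 8.0 buffer with MgCl2, Tween-20, BSA, BME | Schedule: 90 min reaction incubation at room temperature, dark | Technique: Resazurin-to-resorufin fluorescence via G6PDH and diaphorase coupling, 525/613 nm | Controls: DMSO wells with and without enzyme mix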
PvdQ acylase = blocks Pseudomonas aeruginosa PvdQ acylase activity; purified PvdQ acylase, fluorescence plate reader; inhibition, % at 10 µM; 0.063% of 340,000 active; AID 488965; in the data active = inhibition above about 30%, passing the limit was not always enough;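 also: 0% = vehicle neutral wells and 100% = reference inhibitor wells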
ATG4B inhibitor = inhibitors of human ATG4B cysteine protease. ATG4B cleavage of LC3-PLA2, NBD-HPC fluorescence, 1 h. inhibition, % at 8.33 µM. 0.51% of 340,000 active; in the data active = inhibition above about 40%
Target sequence (Q9Y4P1 whole entry, looked up): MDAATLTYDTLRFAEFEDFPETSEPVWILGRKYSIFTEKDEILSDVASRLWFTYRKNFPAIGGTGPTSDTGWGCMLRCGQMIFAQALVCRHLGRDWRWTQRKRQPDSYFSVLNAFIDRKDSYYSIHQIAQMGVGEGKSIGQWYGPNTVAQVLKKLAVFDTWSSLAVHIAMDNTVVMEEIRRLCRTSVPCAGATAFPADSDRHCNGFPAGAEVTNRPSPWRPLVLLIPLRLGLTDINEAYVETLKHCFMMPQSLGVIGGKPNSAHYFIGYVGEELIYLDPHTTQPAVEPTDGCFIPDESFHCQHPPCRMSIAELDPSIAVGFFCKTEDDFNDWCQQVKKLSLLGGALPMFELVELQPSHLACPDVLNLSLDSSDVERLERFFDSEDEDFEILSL
IMP-1 inh-2 = blocks IMP-1 metallo-beta-lactamase in VIM-2 selectivity screen | purified IMP-1, nitrocefin hydrolysis, epi-absorbance fluorescence | inhibition, % at 5.6 µM | 1,300 tested, under 10 active | AID 1856 | shares compounds with VIM-2 inh; call rule not given here;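 also: 0% = enzyme with vehicle and 100% = vehicle without enzyme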
VIM-2 FRET ctr = counter-screen for VIM-2 inhibitors: epi-absorbance artifacts via FRET. shares compounds with VIM-2 inh. purified VIM-2, CCF2 FRET substrate hydrolysis. inhibition, % at 5.6 µM. 23% of 1,300 active. AID 1857;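 active = inhibition above the mean of all tested compounds plus 3 SD, cut at about 19% in these data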;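 also: 0% = VIM-2 plus DMSO and 100% = no enzyme wells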
TEM-1 counter = TEM-1 inhibition, counter-screen for VIM-2 inhibitors | 3% of 1,300 active | Purified TEM-1, nitrocefin hydrolysis, epi-absorbance fluorescence | inhibition, % at 5.6 µM | shares compounds with VIM-2 inh;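 active = inhibition above that campaign's mean inhibition plus 3 SD, cut at about 0.46% in these data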;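 also: 0% = TEM-1 with DMSO and 100% = TEM-1 with 100 µM potassium clavulanate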
Target sequence (P62593 whole entry, looked up): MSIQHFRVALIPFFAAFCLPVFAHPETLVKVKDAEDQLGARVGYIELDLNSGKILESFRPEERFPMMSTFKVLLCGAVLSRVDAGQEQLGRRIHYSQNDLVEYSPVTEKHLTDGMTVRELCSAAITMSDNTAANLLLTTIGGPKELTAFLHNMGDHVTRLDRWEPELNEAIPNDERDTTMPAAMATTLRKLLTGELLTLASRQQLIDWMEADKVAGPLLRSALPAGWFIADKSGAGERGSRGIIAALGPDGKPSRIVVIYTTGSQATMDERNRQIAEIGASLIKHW
VIM-2 confirm 2 = confirmation of P. aeruginosa VIM-2 metallo-beta-lactamase inhibitors; purified VIM-2, nitrocefin hydrolysis, epi-absorbance; shares compounds with VIM-2 inh; AID 2187; inhibition, % at 5.6 µM; 96% of 1,300 active;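 active = inhibition of the VIM-2 beta-lactamase enzyme above about 11% from the earlier first-round screen, limit read from the data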;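 also: 0% = VIM-2 with DMSO and 100% = buffer wells without enzyme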
Starred values were filed as active, the others as inactive; ? = inconclusive; / = no result shown.

SMILES	IMP-1 inh-1	VIM-2 inh	MIN6 prolif	HKDC1 inh	PvdQ acylase	ATG4B inhibitor	IMP-1 inh-2	VIM-2 FRET ctr	TEM-1 counter	VIM-2 confirm 2
C=C(C)CNC(=S)N/N=C(\C)c1ccc(-n2ccnc2)cc1	-5	79*	-3	-2	-14	-1	-3	-8	-9	88*
CCOC(=O)c1cnc2c(ccc3ccccc32)c1NCCCN(C)C	1	25*	-6	3	-24	-7	1	11	-6	35*
Cc1cccnc1CN1CCN(C(=O)c2cc(COc3ccc4ncccc4c3)on2)CC1	-3	48*	-7	0	-14	-12	-3	-20	-4	64*
COCCn1c(=N)c(C(=O)NCCc2ccccc2)cc2c(=O)n3cccc(C)c3nc21	-2	-3	-2	-11	-37	-3	/	/	/	/
Cc1c(OCC(=O)N2CCC(C(N)=O)CC2)ccc2c3c(c(=O)oc12)CCC3	-4	23*	0	-1	-11	-5	-2	2	-19	43*
Cc1nc2c(-c3ccc(F)cc3)c(C)nn2c(C)c1CCC(=O)Nc1ccccc1F	1	0	-2	-3	-5	1	/	/	/	/
O=C(COc1ccc2c3c(c(=O)oc2c1)CCC3)NCc1ccccn1	1	17*	-2	-1	-12	-5	-3	-1	-7	23*
CN1CCN(c2nc(-c3ccccc3O)nc3ccccc23)CC1	-2	14*	-2	4	1	-1	-2	0	-7	18*
c1cncc(Nc2nc(-c3ccncc3)cs2)c1	-1	16*	4	5	-14	-11	-2	-4	-5	38*
Cc1c(C)c2ccc(OCC(=O)NCCCn3ccnc3)c(C)c2oc1=O	1	42*	4	2	-3	-8	-4	-4	-12	49*
CCOc1ccccc1C(=O)NC(C)c1ccc(-n2ccnc2)cc1 (stereo not drawn)	-4	26*	-2	-1	-8	0	-4	8	-7	34*
CCN(CC)CCOc1cc2c(nn1)Oc1ccccc1N2C	1	18*	-1	0	7	2	-3	2	-7	20*
CN(CC(=O)Nc1ccc(F)cc1)C(=O)c1ccc(OCc2cn3ccccc3n2)cc1	/	/	-2	-6	-2	-5	/	/	/	/
Cn1c(=O)n(C)c2cc(/C=N/N=C3/NC(=O)C(CC(=O)O)S3)ccc21 (stereo not drawn)	-4	22*	-1	-9	-1	2	-1	7	-4	37*
CN1CCN(C(=O)CSc2nc(-c3cccs3)cc(-c3cccs3)c2C#N)CC1	-1	45*	/	10	1	-15	-2	-4	-7	70*
CN(C1CCCCC1)S(=O)(=O)c1ccc(S(=O)(=O)N(CC(=O)Nc2ccccc2)C2CC2)cc1	-1	-2	1	-10	-12	-2	/	/	/	/
CCOC(=O)c1c(CN(C)C)n(-c2ccccc2)c2cc(Br)c(OC)cc12	-3	4	-6	14	-8	-2	/	/	/	/
CC(=O)Nc1ccc(C=NNc2ccc([N+](=O)[O-])cc2S(=O)(=O)Nc2ccccc2C(=O)O)cc1	/	/	-2	5	7	34	/	/	/	/
O=C(O)COc1ccccc1/C=N/n1c(C2CCCCC2)n[nH]c1=S	-4	27*	-2	-2	3	-2	-3	53*	-8	40*
Cc1c(OCC(=O)NCC(O)c2ccccc2)ccc2c3c(c(=O)oc12)CCC3 (stereo not drawn)	0	20*	0	7	3	6	-3	-4	-9	28*
O=S(=O)(c1ccc(Cl)s1)N1CCc2ccccc2C1	-2	-1	2	-8	-14	11	/	/	/	/
COc1cccc(Cn2c(=O)sc3ccccc3c2=O)c1	-1	1	-6	-1	-12	-2	/	/	/	/
Cc1ccc2nc3c(nc2c1C)C(O)=C3O	-3	-1	-2	-6	-5	2	/	/	/	/
COc1ccc(-c2csc(NC(=O)c3ccccc3S(C)(=O)=O)n2)cc1	-2	-3	-5	-4	1	-14	/	/	/	/
Cc1cc(C)cc(NC(=O)CN2CCN(CCN=CC3=C(O)CC(c4ccc(Cl)cc4)CC3=O)CC2)c1 (stereo not drawn)	-3	-2	0	2	-14	4	/	/	/	/
SMILES	IMP-1 inh-1	VIM-2 inh	MIN6 prolif	HKDC1 inh	PvdQ acylase	ATG4B inhibitor	IMP-1 inh-2	VIM-2 FRET ctr	TEM-1 counter	VIM-2 confirm 2
S=c1[nH]nc(-c2ccco2)n1/N=C/c1ccc(Cl)c(Cl)c1	-4	-2	-4	15	7	5	/	/	/	/
Cc1ccc(S(=O)(=O)N2CCCC(C(=O)NCC3CCCO3)C2)cc1 (stereo not drawn)	-1	-4	0	-5	0	-5	/	/	/	/
O=C(COc1ccccc1)NCc1nnc2c3ccccc3c(-c3ccccc3)nn12	2	18*	-5	-1	-18	32	2	6	1.0*	39*
Oc1c(Br)cc(/C=N/n2c(-c3ccccc3)n[nH]c2=S)c(O)c1Br	-5	34*	/	-5	5	12	-3	58*	-8	43*
O=C(O)c1ccccc1Nc1ccc([N+](=O)[O-])c2nonc12	-6	22*	1	3	0	4	-5	51*	-14	27*
Cc1c(Br)c(O)c(Br)c(O)c1/C=N/n1c(-c2ccccc2)n[nH]c1=S	-2	19*	2	16	?	69*	-3	26*	-7	27*
COc1ccccc1C(=O)Nc1nnc(SCC(=O)NCc2ccco2)s1	-2	46*	-2	5	2	-1	-2	70*	-6	53*
CCN1CCN(Cc2c(O)ccc3c2O/C(=C\c2ccccc2)C3=O)CC1	-1	30*	-1	4	-19	3	-1	3	-7	44*
Cc1cccc(N2CCN(S(=O)(=O)c3ccc4c(c3)CCCN4C(=O)C3CCC3)CC2C)c1 (stereo not drawn)	-2	-7	-2	7	-11	0	/	/	/	/
CC(=O)N1C2CCCCC2S[C@H]2CCCCC21 (stereo partly drawn)	-2	-2	0	-1	-3	-13	/	/	/	/
